Test results published in publication PMC8358123 (International Journal for Parasitology: Drugs and Drug …, 2021).

Legend:
PMM cytotoxicity = assay type: cell-based, mouse; settings: Swiss, mouse, PMM CC50, primary peritoneal mouse macrophages
[1] = system: T. b. rhodesiense (STIB-900 strain); experiment: In vitro activity against T. b. rhodesiense; assay type: cell-based; settings: Trypanosoma brucei, read-out: T. b. rhod. EC50
Outline: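 STIB-900 parasites, axenic in HMI-9 with 10% FBS at 37 °C and 5% CO2, seeded at 4×10^3 parasites/well. Test compound was given as ten 4-fold dilutions (top 64 μM, <1% DMSO). Growth period […], then resazurin added and fluorescence measured after 24 h. IC50 from a sigmoid variable-slope fit versus untreated controls; mean ± SEM, 2–4 experiments. Suramin as reference.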

[2] = system: T. b. brucei (Squib 427 strain); experiment: In vitro activity against T. b. brucei; assay type: cell-based; settings: Trypanosoma brucei, read-out: T. b. bruc. EC50
MRC-5SV2 cytotoxicity = assay type: cell-based, human; settings: human, MRC-5SV2 cells, MRC-5 CC50, MRC-5SV2 cells, 3 days incubation
Outline: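 MRC-5SV2 cells (3×10^4 cells/mL) in MEM with Earl's salts, L-glutamine, NaHCO3 and 5% inactivated FCS, at 37 °C and 5% CO2. Exposure to test compound (ten 4-fold dilutions, top 64 μM, <1% DMSO) lasted 3 days. Resazurin was then added for 4 h at 37 °C, with fluorescence read at ex 550/em 590 nm. CC50 from % reduction relative to untreated (100%) and medium-only (0%) controls.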

[3] = system: T. cruzi Tulahuen CL2 β-galactosidase strain; experiment: In vitro activity against T. cruzi intracellular amastigotes in MRC-5SV2 cells; assay type: cell-based; settings: Trypanosoma cruzi, MRC-5 SV2, 168 h, read-out: T. cruzi EC50
Outline: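 Nifurtimox-sensitive Tulahuen CL2 β-galactosidase parasites infected MRC-5SV2 fibroblasts in MEM with 200 mM L-glutamine, 16.5 mM NaHCO3 and 5% inactivated FCS, at 37 °C and 5% CO2. Wells held 4×10^3 cells and 4×10^4 parasites. Test compound was given as ten 4-fold dilutions (top 64 μM, <1% DMSO) for 7 days. CPRG was then added for 4 h at 37 °C and absorbance read at 540 nm. IC50 from % reduction versus untreated-infected controls; mean ± SEM, 2–4 experiments. Benznidazole reference.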

SMILES: CCCC#Cc1cn([C@@H]2O[C@H](CO)[C@@H](O)[C@H]2O)c2ncnc(C)c12 [compound 25]
- CC50 at 5 days (PMM cytotoxicity): > 64 µM
- EC50 [1]: 0.37 ± 0.08 µM
- EC50 [2]: 0.89 ± 0.21 µM
- CC50 at 3 days (MRC-5SV2 cytotoxicity): > 64 µM
- EC50 [3]: 20.4 ± 0.39 µM

SMILES: CCCCCc1cn([C@@H]2O[C@H](CO)[C@@H](O)[C@H]2O)c2ncnc(C)c12 [compound 26]
- CC50 at 5 days (PMM cytotoxicity): > 64 µM
- EC50 [1]: > 64 µM
- EC50 [2]: > 64 µM
- CC50 at 3 days (MRC-5SV2 cytotoxicity): > 64 µM
- EC50 [3]: > 64 µM

SMILES: CCCCC#Cc1cn([C@@H]2O[C@H](CO)[C@@H](O)[C@H]2O)c2ncnc(C)c12 [compound 27]
- CC50 at 5 days (PMM cytotoxicity): 8 µM
- EC50 [1]: 1.19 µM
- EC50 [2]: 0.52 µM
- CC50 at 3 days (MRC-5SV2 cytotoxicity): 7.58 µM
- EC50 [3]: 2.08 µM

SMILES: CCCCCCc1cn([C@@H]2O[C@H](CO)[C@@H](O)[C@H]2O)c2ncnc(C)c12 [compound 28]
- CC50 at 5 days (PMM cytotoxicity): > 64 µM
- EC50 [1]: > 64 µM
- EC50 [2]: > 64 µM
- CC50 at 3 days (MRC-5SV2 cytotoxicity): > 64 µM
- EC50 [3]: 42.1 µM

SMILES: CC(C)=Cc1cn([C@@H]2O[C@H](CO)[C@@H](O)[C@H]2O)c2ncnc(C)c12 [compound 29]
- CC50 at 5 days (PMM cytotoxicity): > 64 µM
- EC50 [1]: > 64 µM
- EC50 [2]: > 64 µM
- CC50 at 3 days (MRC-5SV2 cytotoxicity): > 64 µM
- EC50 [3]: > 64 µM

SMILES: Cc1ncnc2c1c(CC(C)C)cn2[C@@H]1O[C@H](CO)[C@@H](O)[C@H]1O [compound 30]
- CC50 at 5 days (PMM cytotoxicity): > 64 µM
- EC50 [1]: > 64 µM
- EC50 [2]: > 64 µM
- CC50 at 3 days (MRC-5SV2 cytotoxicity): > 64 µM
- EC50 [3]: > 64 µM

SMILES: Cc1ncnc2c1c(C#CC(C)C)cn2[C@@H]1O[C@H](CO)[C@@H](O)[C@H]1O [compound 31]
- CC50 at 5 days (PMM cytotoxicity): > 64 µM
- EC50 [1]: 16 µM
- EC50 [2]: 23.5 µM
- CC50 at 3 days (MRC-5SV2 cytotoxicity): > 64 µM
- EC50 [3]: > 64 µM

SMILES: Cc1ncnc2c1c(CCC(C)C)cn2[C@@H]1O[C@H](CO)[C@@H](O)[C@H]1O [compound 32]
- CC50 at 5 days (PMM cytotoxicity): > 64 µM
- EC50 [1]: 4 µM
- EC50 [2]: > 64 µM
- CC50 at 3 days (MRC-5SV2 cytotoxicity): > 64 µM
- EC50 [3]: > 64 µM

SMILES: Cc1ncnc2c1c(C#CC1CC1)cn2[C@@H]1O[C@H](CO)[C@@H](O)[C@H]1O [compound 33]
- CC50 at 5 days (PMM cytotoxicity): > 64 µM
- EC50 [1]: 0.34 ± 0.11 µM
- EC50 [2]: 1.36 ± 0.41 µM
- CC50 at 3 days (MRC-5SV2 cytotoxicity): 27.5 ± 19 µM
- EC50 [3]: 4.59 ± 0.89 µM

SMILES: Cc1ncnc2c1c(CCC1CC1)cn2[C@@H]1O[C@H](CO)[C@@H](O)[C@H]1O [compound 34]
- CC50 at 5 days (PMM cytotoxicity): > 64 µM
- EC50 [1]: > 64 µM
- EC50 [2]: > 64 µM
- CC50 at 3 days (MRC-5SV2 cytotoxicity): > 64 µM
- EC50 [3]: > 64 µM

SMILES: Cc1ncnc2c1c(/C=C/c1ccccc1)cn2[C@@H]1O[C@H](CO)[C@@H](O)[C@H]1O [compound 35]
- CC50 at 5 days (PMM cytotoxicity): 32 µM
- EC50 [1]: 4.54 ± 0.93 µM
- EC50 [2]: 6.19 ± 0.57 µM
- CC50 at 3 days (MRC-5SV2 cytotoxicity): 26.6 ± 1.42 µM
- EC50 [3]: 1.94 ± 0.09 µM

SMILES: Cc1ncnc2c1c(CCc1ccccc1)cn2[C@@H]1O[C@H](CO)[C@@H](O)[C@H]1O [compound 36]
- CC50 at 5 days (PMM cytotoxicity): > 64 µM
- EC50 [1]: 38.7 µM
- EC50 [2]: > 64 µM
- CC50 at 3 days (MRC-5SV2 cytotoxicity): > 64 µM
- EC50 [3]: 40.3 µM

SMILES: CCc1cn([C@@H]2O[C@H](CO)[C@@H](O)[C@H]2O)c2ncnc(CC)c12 [compound 37]
- CC50 at 5 days (PMM cytotoxicity): > 64 µM
- EC50 [1]: 2.02 µM
- EC50 [2]: 2.03 µM
- CC50 at 3 days (MRC-5SV2 cytotoxicity): 20.2 µM
- EC50 [3]: > 64 µM

SMILES: CCc1cn([C@@H]2O[C@H](CO)[C@@H](O)[C@H]2O)c2ncncc12 [compound 38]
- CC50 at 5 days (PMM cytotoxicity): > 64 µM
- EC50 [1]: 1.73 µM
- EC50 [2]: 1.54 µM
- CC50 at 3 days (MRC-5SV2 cytotoxicity): > 64 µM
- EC50 [3]: 5.38 µM

SMILES: CCc1cn([C@@H]2O[C@H](CO)[C@@H](O)[C@H]2O)c2nc[nH]c(=O)c12 [compound 40]
- CC50 at 5 days (PMM cytotoxicity): > 64 µM
- EC50 [1]: 40.3 µM
- EC50 [2]: 48.5 µM
- CC50 at 3 days (MRC-5SV2 cytotoxicity): > 64 µM
- EC50 [3]: > 64 µM

SMILES: CCc1cn([C@@H]2O[C@H](CO)[C@@H](O)[C@H]2O)c2ncnc(OC)c12 [compound 41]
- CC50 at 5 days (PMM cytotoxicity): > 64 µM
- EC50 [1]: 1.31 ± 0.44 µM
- EC50 [2]: 0.47 ± 0.01 µM
- CC50 at 3 days (MRC-5SV2 cytotoxicity): > 64 µM
- EC50 [3]: > 64 µM
